The record followed here is ChEMBL document CHEMBL1144917, “Synthetic, nondegradable diadenosine polyphosphates and diinosine polyphosphates: their effects on insulin-secreting cells and cultured vascular smooth muscle cells” (J Med Chem, 2003).

Test [1] has as its system INS1. Put plainly: Percent of compound radioactivity ([3H]-Ap4A Degradation), in presence of added Ap(s)pCHClpp(s)A, in the incubation medium of INS-1 cell membranes. In kind it is functional, cell-based. The method, boiled down: (§1)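 Membranes from half-confluent INS-1 cells incubated 10 min at 37 °C in KRH buffer with 5.6 mM glucose, 0.31 μM [3H]Ap4A, with or without 30 μM unlabeled nucleotide. Medium aliquot mixed with unlabeled standards, TLC on silica gel in dioxane/conc. ammonia/water (6:1:4) for 2 h. UV-located spots cut out and scintillation counted. Reported as percent of radioactivity per species; mean ± SE of two experiments.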

The subject of test [2] is INS1. Put plainly: Percent of compound radioactivity ([3H]-Ap4A Degradation), in presence of added Ap(s)pCH2pp(s)A, in the incubation medium of INS-1 cell membranes. In kind it is functional, cell-based. The essentials:
as §1

For test [3], the species on record is Rattus norvegicus. Put plainly: Percent of compound radioactivity ([3H]-Ap4A Degradation), in presence of added Ap(s)pCH2pp(s)A, in heparinized rat plasma. The format is functional. Details: concentration or dose not given beside the values. The method, boiled down:
(§2)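 Heparinized rat plasma (40 μL) incubated 15 min with 10 nM [3H]Ap4A plus 3 μL saline or 3 μL of a 1 mM analogue solution. Products resolved by TLC on silica gel in dioxane/conc. ammonia/water (6:1:4) alongside unlabeled standards, and spots scintillation counted. Reported as percent of radioactivity per species; mean ± SE of two experiments.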

Test [4] is filed under the species Rattus norvegicus. Put plainly: Percent of compound radioactivity ([3H]-Ap4A Degradation) in heparinized rat plasma (saline). The format is functional. The essentials: as §2
Test [5] has as its system INS1. Put plainly: Percent of compound radioactivity ([3H]-Ap4A Degradation), in presence of added Ap4A, in the incubation medium of INS-1 cell membranes. The format is functional, cell-based. More on the design: concentration or dose not given beside the values. The essentials:
as §1

The test system of test [6] is INS1. Briefly: Percent of compound radioactivity ([3H]-Ap4A Degradation), determined in the incubation medium of INS-1 cell membranes. The format is functional, cell-based. Details: concentration or dose not given beside the values. The essentials:
as §1

The species named for test [7] is Rattus norvegicus. Put plainly: Percent of compound radioactivity ([3H]-Ap4A Degradation), in presence of added Ap(s)pCHClpp(s)A, in heparinized rat plasma. The format is functional. More on the design: concentration or dose not given beside the values. The essentials:
as §2

For `Nc1ncnc2c1ncn2[C@@H]1O[C@H](COP(=O)(O)OP(=O)(O)OP(=O)(O)OP(=O)(O)OC[C@H]2O[C@@H](n3cnc4c(N)ncnc43)[C@H](O)[C@@H]2O)[C@@H](O)[C@H]1O`, the Radioactivity in the test on INS1 [1] was determined as 61.3%; in the test with INS1 [2], 54.9%; in the test listed under Rattus norvegicus [3], 31.6%; in the test filed under Rattus norvegicus [4], 21.5%; in the test on INS1 [5], 70%; with INS1 [6] it was 52.4%. Also, in the test filed under Rattus norvegicus [7], the Radioactivity was 26.5%.

As for `Nc1ncnc2c1ncn2[C@@H]1O[C@H](COP(=O)(O)OP(=O)(O)OP(=O)(O)O)[C@@H](O)[C@H]1O`, the Radioactivity stood at 8.2% with INS1 [2]; 37.6% in the test listed under Rattus norvegicus [3]; 42.1% in the test filed under Rattus norvegicus [4]; 4% in the test with INS1 [5]; 8.4% in the test with INS1 [6]; 40.5% in the test filed under Rattus norvegicus [7].

Take `Nc1ncnc2c1ncn2[C@@H]1O[C@H](COP(=O)(O)OP(=O)(O)O)[C@@H](O)[C@H]1O`: the Radioactivity with INS1 [1] was 8.8%; in the test on INS1 [2], 9.3%; in the test listed under Rattus norvegicus [3], 27.4%; in the test filed under Rattus norvegicus [4] it was 22.3%; in the test on INS1 [5] it was 7.8%; in the test on INS1 [6] it was 11.3%. Moreover, in the test listed under Rattus norvegicus [7], the Radioactivity stood at 30.6%.

Take `Nc1ncnc2c1ncn2[C@@H]1O[C@H](COP(=O)(O)O)[C@@H](O)[C@H]1O`: the Radioactivity turned out to be 1.98% in the test filed under Rattus norvegicus [3]; 2.4% in the test filed under Rattus norvegicus [4]; 0.8% in the test on INS1 [5]; 5.3% with INS1 [6]; 2.31% in the test listed under Rattus norvegicus [7].

`Nc1ncnc2c1ncn2[C@@H]1O[C@H](CO)[C@@H](O)[C@H]1O`: the Radioactivity in the test with INS1 [1] is 14.3%; in the test with INS1 [2], 19.4%; in the test listed under Rattus norvegicus [3], less than 1%; in the test listed under Rattus norvegicus [4] it was less than 1%; with INS1 [5] it was 15.1%; with INS1 [6] it was 22.4%. In addition, in the test filed under Rattus norvegicus [7], the Radioactivity was less than 1%.
